# From publication PMC2937276 (Molecular cancer therapeutics, 2010)
# Like-named read-outs stand apart in the source and are kept apart here.
# Experiments:
# [1] = test system: GBM culture 2227; experiment: XTT cell proliferation assay; type: cell-based, Mouse; conditions: Mus musculus, 36 h
# Outline: (§1)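 Primary human or mouse GBM cultures (DMEM, 10% FBS) were seeded at 5000 cells per 96-well well. Cells were cultured with test compound or vehicle for 36 h. Proliferation was read by XTT assay in quadruplicate. IC50 came from nonlinear-regression curve fitting.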
# [2] = test system: Hsp90 client proteins EGFR, Akt, Cdk4 and Cyclin D1; experiment: Immunoblot analysis of Hsp90 client proteins in mouse GBM cultures; type: cell-based
# Outline: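 Mouse GBM-1 and GBM-2 cultures and primary astrocytes treated with 250 nM test compound for varying times, or for 24 h against vehicle. RIPA lysates with 5 mM Na3VO4 and protease inhibitors. 40 µg resolved by SDS-PAGE onto PVDF, blocked in TBS-T/BSA/milk. Primary antibodies overnight at 4°C, secondary 1:10000 for 1 h at room temperature, ECL detection. Dynamin as control.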
# [3] = type: in vivo, CD-1 mice; conditions: for Kp: brain and plasma
# [4] = test system: GBM culture GBM43; experiment: XTT cell proliferation assay; type: cell-based, Human; conditions: Homo sapiens, 36 h
# Outline: as §1
# [5] = test system: GBM culture GBM6; experiment: XTT cell proliferation assay; type: cell-based, Human; conditions: Homo sapiens, GBM6, 36 h
# Outline: as §1
# [6] = test system: GBM culture 46; experiment: XTT cell proliferation assay; type: cell-based, Mouse; conditions: Mus musculus, 36 h
# Outline: as §1
# [7] = test system: GBM culture GBM15; experiment: XTT cell proliferation assay; type: cell-based, Human; conditions: Homo sapiens, 36 h
# Outline: as §1
# [8] = test system: GBM culture GBM-2; experiment: XTT cell proliferation assay; type: cell-based, Mouse; conditions: Mus musculus, GBM2, 36 h
# Outline: as §1
# [9] = test system: GBM culture 2000; experiment: XTT cell proliferation assay; type: cell-based, Mouse; conditions: Mus musculus, 36 h
# Outline: as §1
# [10] = test system: EGFRvIII-driven GBM tumors; experiment: Treatment of mice bearing GBM tumors; type: in vivo
# Outline: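 Adult (≥3 months) conditional EGFR*/Cdkn2a/Pten/CAG-luc mice under ketamine/xylazine received 250 nL adeno-CMV-Cre stereotaxically into the brain. Tumours were followed by luciferin (225 mg/kg IP) bioluminescence and randomised at the signal threshold. Dosing: 100 mg/kg IP in DMA/Tween 20/Cremophor/saline vehicle, or vehicle alone, thrice weekly ×2 weeks, then twice weekly for >100 days. At 180 days, survivors were perfused with PFA; coronal paraffin sections were H&E-stained. N=5 control, N=4 treated.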
# [11] = test system: GBM cells; experiment: Apoptosis analysis; type: cell-based, Mouse; conditions: 250 nM
# Outline: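 Two apoptosis read-outs on primary mouse GBM cultures (DMEM, 10% FBS), each with 250 nM compound for the indicated times. Pyknotic nuclei: 10,000 cells per chamber-slide well, fixed in fresh 4% PFA for 15 min, Hoechst 33258 at 5 µg/ml for 5 min. Nuclei were scored by fluorescence microscopy as % pyknotic over total across three areas. Cleaved caspase-3: western blot. Mean of three independent experiments ± SD.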
# [12] = test system: GBM culture 2415; experiment: XTT cell proliferation assay; type: cell-based, Mouse; conditions: Mus musculus, 36 h
# Outline: as §1
# [13] = test system: GBM culture GBM-1; experiment: XTT cell proliferation assay; type: cell-based, Mouse; conditions: Mus musculus, GBM1, 36 h
# Outline: as §1
# [14] = test system: GBM culture 69; experiment: XTT cell proliferation assay; type: cell-based, Mouse; conditions: Mus musculus, 36 h
# Outline: as §1
# [15] = test system: primary astrocytes cultures; experiment: Cell counting, growth of primary astrocytes under drug; type: cell-based, Mouse; conditions: increasing concentrations for 24 hours; 250 nM over time
# Outline: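 Primary mouse astrocyte cultures were grown with rising compound concentrations for 24 h, then counted. A second set was exposed to 250 nM for the indicated times before viable-cell counts. Counts are expressed as % of untreated cells. Values are means of triplicates with SD; t-test.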
# [16] = test system: GBM culture GBM12; experiment: XTT cell proliferation assay; type: cell-based, Human; conditions: Homo sapiens, 36 h
# Outline: as §1
# [17] = Hepatotoxicity and toxicity on exposure in mice; type: in vivo
# [18] = test system: GBM culture 2231; experiment: XTT cell proliferation assay; type: cell-based, Mouse; conditions: Mus musculus, 36 h
# Outline: as §1
# [19] = test system: GBM culture GBM59; experiment: XTT cell proliferation assay; type: cell-based, Human; conditions: Homo sapiens, 36 h
# Outline: as §1
# [20] = test system: GBM culture 42; experiment: XTT cell proliferation assay; type: cell-based, Mouse; conditions: Mus musculus, 36 h
# Outline: as §1
# [21] = test system: GBM culture GBM22; experiment: XTT cell proliferation assay; type: cell-based, Human; conditions: Homo sapiens, 36 h
# Outline: as §1
# [22] = test system: GBM culture 102; experiment: XTT cell proliferation assay; type: cell-based, Mouse; conditions: Mus musculus, 36 h
# Outline: as §1
# [23] = test system: EGFR-driven mouse GBM tumor primary cell cultures (GBM-1 & -2); experiment: Cell counting, growth of GBM cell cultures under drug; type: cell-based; conditions: increasing concentrations for 24 hours; 250 nM over time
# Outline: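 Mouse primary GBM cultures (GBM-1: wild-type plus vIII EGFR; GBM-2: EGFRvIII), alongside primary mouse astrocytes, kept in DMEM with 10% FBS. Cells exposed to increasing test-compound concentrations for 24 h, or to 250 nM for varying times. Viable cells counted and expressed as percent of untreated cells. Mean of triplicates with S.D.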
# [24] = test system: GBM culture 103; experiment: XTT cell proliferation assay; type: cell-based, Mouse; conditions: Mus musculus, 36 h
# Outline: as §1
# [25] = test system: GBM culture 41; experiment: XTT cell proliferation assay; type: cell-based, Mouse; conditions: Mus musculus, 36 h
# Outline: as §1
# [26] = test system: Hsp90 client proteins EGFR, Akt, Cdk4 and CyclinD1; experiment: Immunoblot analysis of Hsp90 client proteins in human GBM cultures; type: cell-based; conditions: human primary GBM culture cells; 250 nM, 24 hours
# Outline: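 Human primary GBM cultures in DMEM with 10% FBS, given 250 nM test compound or vehicle for 24 h. Lysed in RIPA with 5 mM Na3VO4 and protease inhibitors. Equal protein (40 µg) resolved by SDS-PAGE, transferred to PVDF, blocked in TBS-T with 1% BSA and 5% milk. Primary antibodies overnight at 4°C, secondary 1:10000 for 1 h at room temperature, ECL.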
# [27] = test system: GBM culture GBM8; experiment: XTT cell proliferation assay; type: cell-based, Human; conditions: Homo sapiens, 36 h
# Outline: as §1
# [28] = test system: GBM culture GBM39; experiment: XTT cell proliferation assay; type: cell-based, Human; conditions: Homo sapiens, GBM39, 36 h
# Outline: as §1
# [29] = Brain concentrations of HSP90 inhibitors after a single i.p. injection; conditions: NCR-Nude, mouse, intraperitoneal
# [30] = test system: GBM culture 2736; experiment: XTT cell proliferation assay; type: cell-based, Mouse; conditions: Mus musculus, 36 h
# Outline: as §1
# [31] = test system: GBM culture 2414; experiment: XTT cell proliferation assay; type: cell-based, Mouse; conditions: Mus musculus, 36 h
# Outline: as §1
# [32] = male, CD-1, mouse, brain, iv, 25 mg/kg
# [33] = male, CD-1, mouse, brain, iv, 70 mg/kg
# [34] = male, CD-1, mouse, plasma, iv, 25 mg/kg
# [35] = male, CD-1, mouse, plasma, iv, 70 mg/kg
# [36] = repeat dose, 25 mg/kg i.v. every other day
smiles,measurement,setting,value
O=C1OCC/C=C/CC/C=C/C(=N/OCC(=O)N2CCCCC2)Cc2c(Cl)c(O)cc(O)c21 [NXD30001],IC50,[1],134 ± 7.7 nM
same,Hsp90 client protein levels (western blot),"[2]; GBM-1 & -2 cultures, 250 nM for the indicated times","degradation of the Hsp90 client proteins EGFR, Akt, Cdk4 and Cyclin D1"
same,Hsp90 client protein levels (western blot),"[2]; mouse primary GBM culture cells, 250 nM, 24 hours","deplete the Hsp90 client proteins EGFR, Akt, Cdk4 and CyclinD1"
same,AUC(0-t),"[3]; brain, repeated i.v. injections 25 mg/kg every other day, 7 doses",940 ng·h/g
same,AUC(0-t),"[3]; brain, single i.v. injection 70 mg/kg",1073 ng·h/g
same,Kp,"[3]; male, CD-1, mouse, iv, 25 mg/kg",0.135
same,Kp,"[3]; male, CD-1, mouse, iv, 70 mg/kg",0.201
same,Cmax,[3]; [32],210 ng/g
same,Tmax,[3]; [32],0.25 h
same,half-life,[3]; [32],8.99 h
same,Cmax,[3]; [33],223 ng/g
same,Tmax,[3]; [33],0.5 h
same,half-life,[3]; [33],4.07 h
same,AUC(0-t),[3]; [34],6960 ng·h/mL
same,C0 at 0.5 h,[3]; [34],4530 ng/mL
same,Vd,[3]; [34],27.9 L/kg
same,clearance,[3]; [34],59.8 mL/min/kg
same,half-life,[3]; [34],5.4 h
same,AUC(0-t),[3]; [35],5350 ng·h/mL
same,C0,[3]; [35],2140 ng/mL
same,Vd,[3]; [35],51.5 L/kg
same,clearance,[3]; [35],217 mL/min/kg
same,half-life,[3]; [35],2.74 h
same,concentration detected in brain prior to the last dose,[3]; [36],less than 10 ng/g
same,concentration detected in plasma prior to the last dose,[3]; [36],less than 10 ng/mL
same,IC50,[4],86.3 ± 0.2 nM
same,IC50,[5],1220 ± 35.1 nM
same,IC50,[6],54.3 ± 12.5 nM
same,IC50,[7],60.7 ± 0.5 nM
same,IC50,[8],111 ± 9.4 nM
same,IC50,[9],115 ± 9.4 nM
same,effect on survival (Kaplan-Meier),"[10]; 100 mg/kg i.p. thrice weekly (X2) then twice weekly, versus vehicle",statistically significant prolongation in survival
same,survival of treated animals,"[10]; half of the treated animals, 100 mg/kg i.p. thrice weekly (X2) then twice weekly, N=4 treated",> 180 days
same,histological analysis of H&E stained brain sections of surviving animals,"[10]; surviving treated animals, after 180 days",few remaining tumor cell clusters
same,cleaved-caspase 3 (western blot),[11],appearance of cleaved-caspase 3
same,increase in apoptosis level (pyknotic nucleated cells),[11],10 fold
same,IC50,[12],251 ± 57.7 nM
same,IC50,[13],78.3 ± 8.3 nM
same,IC50,[14],73.4 ± 2.5 nM
same,inhibition of astrocyte growth,[15],but not of astrocytes
same,IC50,[16],2330 ± 60 nM
same,toxicity observed in the treated animals,[17]; GBM-bearing mice treated with 100 mg/kg i.p.,absence of toxicity
same,hepatotoxicity,"[17]; short and long term exposure in mice, data not shown and ref 13",does not result in hepatotoxicity
same,IC50,[18],146 ± 3.7 nM
same,IC50,[19],232 ± 13.2 nM
same,IC50,[20],73.8 ± 0.7 nM
same,IC50,[21],5260 ± 152 nM
same,IC50,[22],360 ± 21.6 nM
same,inhibition of GBM cell growth,[23],dose and time dependent inhibition of GBM cell growth
same,IC50,[24],576 ± 14.8 nM
same,IC50,[25],80.2 ± 5.9 nM
same,Hsp90 client protein levels (western blot),[26],"deplete the Hsp90 client proteins EGFR, Akt, Cdk4 and CyclinD1"
same,IC50,[27],5690 ± 450 nM
same,IC50,[28],111.6 ± 1 nM
same,concentration at 6 h,[29]; 100 mg/kg,676 ng/g
same,concentration at 12 h,[29]; 100 mg/kg,823 ng/g
same,concentration at 24 h,[29]; 100 mg/kg,271 ng/g
same,concentration at 48 h,[29]; 100 mg/kg,10.7 ng/g
same,concentration at 6 h,[29]; 150 mg/kg,1440 ng/g
same,concentration at 12 h,[29]; 150 mg/kg,3420 ng/g
same,concentration at 24 h,[29]; 150 mg/kg,900 ng/g
same,concentration at 48 h,[29]; 150 mg/kg,116 ng/g
same,IC50,[30],77.6 ± 2.8 nM
same,IC50,[31],31.7 ± 4.9 nM
